pEC50, pKi: −log10 of the molar value. Values belong to the compound of their own block, whether it stands above or below them.
What was measured:
[1] = species on record: Cavia porcellus; experiment: In vitro agonistic activity on isolated guinea pig ileum; format: functional
Method in brief: (§1)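 Longitudinal ileal muscle strips from male guinea pig were held in Krebs-Henseleit (pH 7.4, carbogen) at 37 °C under about 5 mN tension and recorded isometrically. Single agonist concentrations were added, with washout and rest between each. EC50 was read graphically. Emax was expressed as percent of the carbachol maximum. Low-efficacy agents were estimated from pooled curves of at least two experiments.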

[2] = species on record: Cavia porcellus; experiment: In vitro antagonistic activity on isolated guinea pig urinary bladder; format: functional
Method in brief: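 Bladder smooth-muscle strips from male guinea pigs (~300 g) in Krebs-Henseleit, pH 7.4, carbogen-gassed, 37 °C, ~5 mN resting tension, stabilized ≥45 min; isometric tension recorded. A control cumulative carbachol curve was run, then washout and ≥15 min rest. A fixed test-compound concentration was incubated 60 min before a second carbachol curve. Carbachol EC50s were read graphically and dose ratios calculated to give KB; 2–8 experiments.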

[3] = species on record: Cavia porcellus; experiment: Maximum response relative to that elicited by carbachol in guinea pig ileum was determined; format: functional; method in brief: as §1
[4] = molecular target: T1, Muscarinic acetylcholine receptor M3 (Cavia porcellus, UniProt Q8VH26); experiment: Compound was evaluated for its binding affinity against muscarinic acetylcholine receptor M3 in guinea pig parotid gland using (-)-[3H]-QNB as radioligand; format: tissue-based
T1 sequence (Q8VH26 whole entry): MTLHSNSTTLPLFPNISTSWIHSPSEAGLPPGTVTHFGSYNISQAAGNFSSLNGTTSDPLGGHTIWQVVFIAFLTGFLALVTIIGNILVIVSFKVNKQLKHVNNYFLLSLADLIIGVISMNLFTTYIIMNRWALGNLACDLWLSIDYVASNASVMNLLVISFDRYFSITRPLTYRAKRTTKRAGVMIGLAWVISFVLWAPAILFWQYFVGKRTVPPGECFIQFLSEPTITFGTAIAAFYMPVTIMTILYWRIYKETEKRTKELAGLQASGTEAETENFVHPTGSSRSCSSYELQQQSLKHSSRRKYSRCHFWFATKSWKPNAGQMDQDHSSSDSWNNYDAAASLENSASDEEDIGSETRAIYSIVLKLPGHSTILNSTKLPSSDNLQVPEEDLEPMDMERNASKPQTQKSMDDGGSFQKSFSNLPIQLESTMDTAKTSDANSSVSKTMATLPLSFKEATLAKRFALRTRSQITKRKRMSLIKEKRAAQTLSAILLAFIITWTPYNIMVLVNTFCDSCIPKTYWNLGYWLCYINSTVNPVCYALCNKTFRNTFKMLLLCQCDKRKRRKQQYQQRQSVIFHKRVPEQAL
Method in brief: (§2)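 Male guinea pig parotid gland homogenate was prepared in 50 mM Na/K phosphate pH 7.4 with 1 mM PMSF (protein ≤0.3 mg/mL). Triplicates were incubated with 2 nM (final) (−)-[3H]QNB at 25 °C for 210 min, with nonspecific binding defined by 10 µM atropine. Samples were separated by centrifugation and counted by scintillation. Ki came from graphical IC50 corrected by the Jacobs method, from 2–3 experiments.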

[5] = molecular target: T1, Muscarinic acetylcholine receptor M3; experiment: Compound was evaluated for its binding affinity against Muscarinic acetylcholine receptor M3 in guinea pig parotid gland using (-)-[3H]-QNB as radioligand; format: tissue-based; method in brief: as §2
[6] = molecular target: T1, Muscarinic acetylcholine receptor M3; experiment: Compound was evaluated for its binding affinity against muscarinic acetylcholine receptor M3 n guinea pig parotid gland using (-)-[3H]-QNB as radioligand; format: tissue-based; method in brief: as §2

Compound: C[C@H]1CC[C@@]2(CN3CCC2CC3)O1
pEC50 [1]: 4.92
Kb [2]: 93 µM
Emax [3]: 29%
pKi [4]: 4.46

Compound: C[C@@H]1C[C@@]2(CO1)CN1CCC2CC1
pEC50 [1]: 4.92
Kb [2]: 19 µM
Emax [3]: 7%
pKi [4]: 4.48

Compound: C1OCC2(CN3CCC2CC3)O1 (stereo not given)
pEC50 [1]: 4.00
Kb [2]: 122 µM
Emax [3]: 45%
pKi [4]: 4.07

Compound: C[C@@H]1OC[C@@]2(CN3CCC2CC3)O1
pEC50 [1]: 4.77
Kb [2]: 13 µM
Emax [3]: 24%
pKi [4]: 4.60

Compound: C[C@H]1C[C@@]2(CO1)CN1CCC2CC1
pEC50 [1]: 3.82
Kb [2]: 30 µM
Emax [3]: 25%
pKi [5]: 4.59

Compound: C[C@H]1OC[C@@]2(CN3CCC2CC3)O1
pEC50 [1]: 5.22
Kb [2]: 4.8 µM
Emax [3]: 91%
pKi [4]: 4.82

Compound: C[C@@H]1CC[C@@]2(CN3CCC2CC3)O1
pEC50 [1]: 4.52
Kb [2]: 90 µM
Emax [3]: 20%
pKi [5]: 4.11

Compound: CC1(C)OCC2(CN3CCC2CC3)O1 (stereo not given)
pEC50 [1]: 4.66
Kb [2]: 41 µM
Emax [3]: 14%
pKi [6]: 4.41

pEC50 [1]: 6.77
pEC50 [2]: 5.77
Compound: C[N+](C)(C)CCOC(N)=O [CARBACHOL]
Emax [3]: 100%
